Rows were chosen to be rich in hits. Some 1.8% of all compounds tested hit in one or more screens of this group.
hiPSC survival – increases survival of single human iPS cells; survival enhancement, % at 20 µM; hiPSC single-cell survival, ATPlite luminescence; 100% = ROCK inhibitor wells, 0% = DMSO; 360,000 tested, 0.044% active; in the data active = survival enhancement above about 18%;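 also: cells exposed to compounds for 16 hours before the ATP read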
SKN-1 inh – C. elegans SKN-1 inhibition; inhibition, % at 21.8 µM; 360,000 tested, 0.49% active; C. elegans VP596 Pgst-4::GFP/RFP ratio, acrylamide-induced, 24 h;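 active = interference check ratio from 0.5 to 1.5 plus GFP to RFP signal ratio inhibition reaching or exceeding a fixed threshold, cut at about 30% in these data, passing the limit was not always enough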
MT1-MMP act inh – MT1-MMP (human) activation inhibition | P50281 | 360,000 tested, 0.061% active | HT1080 RFP-PRO-GFP cells, GFP/RFP ratio fluorescence, overnight; percent of plate control window, DMSO zero | GFP/RFP ratio change, % at 20 µM;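 active = GFP/RFP ratio change of at least 30% with cell ATP level not reduced by more than half and red fluorescence within 50% of control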
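Assay system: HT1080 RFP-PRO-GFP cells. Benchmarks: DMSO vehicle wells and RFP-L50D-GFP reporter cell wells. Times: overnight cell settling, then overnight compound exposure, 37 °C, 5% CO2. Compound: 20 µM single dose, 1% DMSO. Read-out basis: GFP/RFP fluorescence ratio.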
Ecoli rRNA inh – selective bacterial rRNA inhibition in E. coli. E. coli WT GFP vs humanized-ribosome RFP mutants, fluorescence, 24 h; stronger effect = lower value; DMSO median 0, no signal -100. GFP signal change (wild-type ribosome), % (no concentration beside the values). 350,000 tested, 1.6% active;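 active = significant combined selectivity score with lowered wild-type GFP, culture density cut under 30%, mutant RFP and density less affected; inactive = any of these conditions unmet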
Cneo AK release – causes C. neoformans cell lysis | 360,000 tested, 0.2% active | AID 651654 | adenylate kinase release luminescence, 4 h; normalised: neutral wells 0, clomiphene wells 100 | lysis activity, % at 15 µM;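 active = mean lysis activity across replicates of at least 80%, whatever share of replicates individually reach that level; inactive = mean lysis activity below 80%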
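Test system: log-phase Cryptococcus neoformans yeast cells; Quantity: yeast cell density of 5 × 10^6 cells/mL; Buffer or medium: YPD; Doses: single compound concentration per well; Timing: 4 h at 37 °C static, read 1 h later; Measured by: AK luminescence; Read-out basis: lysis from increased AK signal; Control set: Clomiphene as positive control.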
DAGLB inhibitor – blocks human DAGLB lipase activity | Q8NCG7 | HEK293T DAGLB membrane lysate, EnzChek fluorogenic substrate | inhibition, % at 5.17 µM | 340,000 tested, 0.059% active | AID 504411; in the data active = inhibition above about 34%;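 also: 0% = enzyme with vehicle and 100% = wells lacking enzyme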
Target sequence (Q8NCG7 whole entry, looked up): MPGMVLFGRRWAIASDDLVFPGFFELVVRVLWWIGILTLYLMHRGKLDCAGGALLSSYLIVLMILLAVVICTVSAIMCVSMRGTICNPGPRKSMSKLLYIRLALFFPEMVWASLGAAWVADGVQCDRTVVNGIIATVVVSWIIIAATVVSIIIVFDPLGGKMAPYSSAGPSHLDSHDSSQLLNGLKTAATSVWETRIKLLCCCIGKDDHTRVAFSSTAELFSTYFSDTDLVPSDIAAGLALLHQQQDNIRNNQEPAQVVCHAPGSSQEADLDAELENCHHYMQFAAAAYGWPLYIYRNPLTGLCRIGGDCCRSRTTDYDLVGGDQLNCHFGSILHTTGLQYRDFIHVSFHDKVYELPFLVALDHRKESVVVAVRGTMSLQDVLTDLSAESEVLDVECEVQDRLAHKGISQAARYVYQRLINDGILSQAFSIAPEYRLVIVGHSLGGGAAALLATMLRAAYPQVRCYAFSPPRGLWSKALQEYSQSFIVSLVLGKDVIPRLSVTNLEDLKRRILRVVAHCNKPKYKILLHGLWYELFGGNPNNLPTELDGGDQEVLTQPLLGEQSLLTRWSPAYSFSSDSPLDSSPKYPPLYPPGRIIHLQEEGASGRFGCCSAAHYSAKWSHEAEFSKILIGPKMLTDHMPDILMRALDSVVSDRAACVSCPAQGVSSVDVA
* = called active by the depositor; . = no result given.

SMILES | hiPSC survival | SKN-1 inh | MT1-MMP act inh | Ecoli rRNA inh | Cneo AK release | DAGLB inhibitor
C[C@@H]1CCCCO[C@@H](CN(C)Cc2ccncc2)[C@@H](C)CN([C@@H](C)CO)C(=O)c2cc(NC(=O)C3CCCCC3)ccc2O1 | . | . | . | 1 | . | .
CO[C@@H]1CN(C)C(=O)c2ccc(NS(=O)(=O)c3ccc(C)cc3)cc2OC[C@H](C)NC[C@@H]1C | . | . | . | 2 | 0 | .
C[C@H](CO)N1C[C@H](C)[C@H](CN(C)C(=O)Nc2ccnc(N3CCOCC3)c2)OCc2cn(nn2)CCCC1=O | . | . | . | 0 | 3 | .
Cn1/c(=N/N=C/c2ccccn2)sc2ccccc21 | -1 | 42* | 3 | -4 | . | .
COc1cccc(C2Oc3ccccc3C3CC(c4cccs4)=NN32)c1 (stereo not drawn) | 3 | 8 | 0 | -29* | -1 | .
C[C@@H]1CN([C@H](C)CO)C(=O)c2cc(NC(=O)Nc3ccc4c(c3)OCO4)ccc2O[C@H]1CN(C)Cc1ccc(Oc2ccccc2)cc1 | . | . | . | 3 | 3 | .
CN1CC(c2ccccc2)Oc2ccccc2C1=S (stereo not drawn) | 0 | 20 | 3 | -36* | . | -2
FC(F)(F)c1cccc(NC(=S)Nc2ccc(Cl)c(Cl)c2)c1 | -1 | 14 | 1 | -49* | -2 | .
C[C@H]1CN([C@@H](C)CO)C(=O)Cc2cc(NS(=O)(=O)c3ccc(F)cc3)ccc2O[C@@H]1CN(C)CC1CCCCC1 | . | . | . | 4 | 0 | .
CNC[C@@H]1OCCCC[C@@H](C)Oc2ccc(NC(=O)Cc3ccccc3)cc2C(=O)N([C@H](C)CO)C[C@@H]1C | . | . | . | 2 | 1 | .
COc1ccc(S(=O)(=O)N2CCCCN3[C@H](CO)[C@H](c4ccc(C#CC5CC5)cc4)[C@H]3C2)cc1 | . | . | . | -58 | 3 | .
CC(=O)N[C@@H]1CC[C@@H](CCNC(=O)C2CCC2)O[C@H]1CO | . | . | . | 3 | -1 | .
COc1ccc2c3c([nH]c2c1)[C@H](CO)N(Cc1cccc(Cl)c1)CC31CCN(C)CC1 | . | . | . | 2 | . | .
CSc1ccc(Cl)c(C(=O)Nc2ccc(Cl)cn2)c1 | 0 | 6 | -11 | 6 | -3 | -4
Cc1noc(C)c1S(=O)(=O)Nc1ccc2c(c1)CC(=O)N([C@@H](C)CO)C[C@H](C)[C@H](CN(C)S(=O)(=O)c1cn(C)cn1)O2 | . | . | . | 2 | -3 | .
CCC(=O)N[C@@H]1CC[C@H](CC(=O)NCc2ccccc2OC)O[C@H]1CO | . | . | . | 2 | 51 | .
CCCn1nnnc1NCc1ccc(Cl)cc1Cl | 0 | 7 | -1 | -29* | -4 | -3
Fc1ccc(-[n+]2nc(Nc3ccccc3)sc2-c2c3ccccc3cc3ccccc23)cc1 | -5 | -14 | 16 | -55 | 27 | 21
COc1ccc(NS(=O)(=O)c2cccc3cccnc23)cc1 | 1 | -25 | 5 | . | -2 | -2
C[C@H]1CN([C@@H](C)CO)C(=O)Cc2cc(NS(=O)(=O)c3cn(C)cn3)ccc2O[C@@H]1CN(C)Cc1ccc(Oc2ccccc2)cc1 | . | . | . | 4 | 110* | .
COc1cc(NC(=O)Cn2nc(C(F)(F)F)c(Br)c2C)cc([N+](=O)[O-])c1 | -1 | 11 | 4 | -15* | -3 | -7
COc1ccc([C@H]2CC(=O)c3c(O)cc(O)cc3O2)cc1O | 0 | -7 | 0 | -23* | . | 0
Fc1ccc(OCc2nc(-c3cccs3)no2)cc1 | -1 | 39* | 3 | -11 | 0 | -6
O=C(OCn1ncc(Cl)c(Cl)c1=O)c1cccc(C(F)(F)F)c1 | 75* | 1 | -6 | . | 5 | 1
O/N=C/c1ccnc(SCc2ccc(Cl)cc2)n1 | 0 | -3 | 2 | -5 | . | -3
SMILES | hiPSC survival | SKN-1 inh | MT1-MMP act inh | Ecoli rRNA inh | Cneo AK release | DAGLB inhibitor
COCC(=O)N(C)C[C@@H]1Oc2ncc(-c3cccc(OC)c3)cc2C(=O)N([C@@H](C)CO)C[C@@H]1C | . | . | . | 8 | 1 | .
CCN(CC)S(=O)(=O)c1cccc2c(N(C)C)cccc12 | -1 | 45* | -2 | . | 0 | -9
COCCNC(=S)N1CCN(c2nc3ccccc3s2)CC1 | 0 | 6 | 1 | -26* | . | -1
CCOc1ccc(/C=C/C2=Cc3c(sc(NC(=O)CSc4n[nH]c(N)n4)c3C#N)C(C)(C)C2)cc1 | 0 | 37* | -48 | . | . | -1
CCCC(=O)N1CC2(C1)CN(Cc1ccc(Cl)cc1)[C@H](CO)c1[nH]c3cc(OC)ccc3c12 | . | . | . | -6 | . | .
O=C(COC(=O)c1ccccc1Cl)NCCC1=CCCCC1 | 2 | -3 | -1 | -21* | . | -9
OC(c1ccccc1)(c1nc(-c2cccc(C(F)(F)F)c2)cs1)C(F)(F)F (stereo not drawn) | 2 | 14 | 1 | -21 | -13 | .
O=C(c1ccc(Cl)cc1)C1CCCN(C(=O)c2csnn2)C1 (stereo not drawn) | 0 | 3 | 4 | -10 | . | -2
CCCC(=O)Nc1ccc2c(c1)C(=O)N(C)C[C@H](OC)[C@@H](C)CN(C(=O)c1cccnc1)[C@@H](C)CO2 | . | . | . | 5 | 82* | .
CNC(=S)Nc1cc(S(=O)(=O)Nc2cc(Cl)ccc2Cl)ccc1N1CCCC1 | -1 | -6 | 5 | -27* | 0 | 10
COC(=O)[C@H](Cc1c[nH]c2ccccc12)NCc1cccc(B(O)O)c1 | 4 | -22 | 0 | -24* | 1 | 2
Cc1cc(C(=O)NCC(=O)OCC(=O)Nc2ccc(OC(F)F)cc2)ccc1[N+](=O)[O-] | -1 | 2 | 1 | -22* | . | -3
CC(C)(C)CC(=O)NC(=S)N1CCCCCC1 | 1 | 81* | 2 | . | 1 | 0
O=C(CN1CCOCC1)NCC[C@H]1CC[C@@H](NC(=O)Nc2ccc(Cl)cc2)[C@H](CO)O1 | . | . | . | -1 | -7 | .
O=C(Nc1cccc(Cl)c1)Nc1sccc1-c1nc2ccccc2s1 | 0 | 8 | 4 | . | 2 | .
CC(C)Cn1c(N)c(C(=O)COC(=O)/C=C/c2cccs2)c(=O)n(C)c1=O | 6 | -2 | -5 | -23* | . | -3
Cc1noc(C)c1S(=O)(=O)Nc1ccc2c(c1)CC(=O)N([C@H](C)CO)C[C@H](C)[C@@H](CN(C)S(=O)(=O)c1cn(C)cn1)O2 | . | . | . | 1 | 110* | .
CCNC(=O)Nc1ccc2c(c1)C(=O)N(C)[C@@H]1CC[C@H](CC(=O)NCc3ccc(F)cc3)O[C@H]1CO2 | . | . | . | 0 | -11 | .
CCCN1C[C@@H](C)[C@@H](OC)CN(C)C(=O)c2cc(NS(C)(=O)=O)ccc2OC[C@@H]1C | . | . | . | 1 | -2 | .

Source: PubChem
